# ChEMBL document CHEMBL2434860, “Nitroreductase-activated nitric oxide (NO) prodrugs” (Bioorg Med Chem Lett, 2013)
# Key:
# [1] = Stability of the compound in phosphate buffer at pH 7.0 assessed as nitric oxide release at 50 uM after 1 hr by chemiluminescence assay in absence of Escherichia coli NTR and presence of NADPH; type: physicochemical; conditions: pH 7, 1 h
# How it was run: (§1)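 Compound at 50 µM was incubated at 37 °C in pH 7.0 phosphate buffer with NADPH, with or without E. coli nitroreductase. After 1 h, an aliquot was injected into a chemiluminescence NO analyser (argon carrier) whose reservoir held NaI/acetic acid, so nitrite was also counted as NO. The signal was calibrated against NaNO2 standards. Values are averages of two independent runs.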
# [2] = Prodrug conversion in phosphate buffer at pH 7.4 assessed as Escherichia coli NTR-mediated decomposition measuring nitric oxide release at 50 uM after 5 mins; type: physicochemical; conditions: pH 7.4, 5 min
# How it was run: (§2)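 Compound at 50 µM was reacted with E. coli nitroreductase and NADPH in phosphate buffer at pH 6.5 or at pH 7.4 (PBS), stirred at 37 °C. Aliquots were injected at set time points into a chemiluminescence NO analyser with an NaI/acetic acid reservoir, which also converts nitrite to NO. The signal was calibrated with NaNO2 standards.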
# HeLa [3] = experiment: Cytotoxicity against human HeLa cells assessed as cell viability at 10 uM after 72 hrs by MTT assay in absence of Escherichia coli NTR and NADPH (reference value: 88.2%); type: functional; conditions: read-out: Activity
# DLD-1 [4] = experiment: Antiproliferative activity against human DLD1 cells assessed as cell viability at 25 uM after 72 hrs by MTT assay in presence of Escherichia coli NTR and NADPH (reference value: 86.3%); type: functional; conditions: DLD-1, 72 h, read-out: Activity
# How it was run: (§3)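 DLD-1 human colon adenocarcinoma cells seeded at 3 × […] cells/well overnight in complete RPMI 1640. Treated with compound from DMSO stock (1% DMSO final), with or without E. coli nitroreductase (6 mg/2 mL DPBS stock) and NADPH (0.5 mM stock in DPBS). Incubated 72 h at 37 °C. MTT added for 4 h, formazan dissolved in DMSO, absorbance read at 570 nm for viability.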
# DLD-1 [5] = experiment: Antiproliferative activity against human DLD1 cells assessed as cell viability at 1 uM after 72 hrs by MTT assay in absence of Escherichia coli NTR and presence of NADPH (reference value: 74.8%); type: functional; conditions: DLD-1, 72 h, read-out: Activity; how it was run: as §3
# DLD-1 [6] = experiment: Antiproliferative activity against human DLD1 cells assessed as cell viability at 1 uM after 72 hrs by MTT assay in presence of Escherichia coli NTR and NADPH (reference value: 86.3%); type: functional; conditions: DLD-1, 72 h, read-out: Activity; how it was run: as §3
# [7] = Prodrug conversion in phosphate buffer at pH 7.0 assessed as Escherichia coli NTR-mediated decomposition measuring nitric oxide release at 50 uM after 1 hr by chemiluminescence assay in presence of NADPH; type: physicochemical; conditions: pH 7, 1 h; how it was run: as §1
# HeLa [8] = experiment: Cytotoxicity against human HeLa cells assessed as cell viability at 1 uM after 72 hrs by MTT assay in absence of Escherichia coli NTR and NADPH (reference value: 88.2%); type: functional; conditions: read-out: Activity
# [9] = Prodrug conversion in phosphate buffer at pH 7.0 assessed as Escherichia coli NTR-mediated decomposition measuring compound remaining at 50 uM after 1 hr by HPLC analysis in presence of NADPH; type: physicochemical; conditions: pH 7, 1 h
# How it was run: (§4)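 Compound at 50 µM (from a 10 mM DMSO stock) was stirred at 37 °C in pH 7.0 phosphate buffer with NADPH, with or without E. coli nitroreductase; the blank had no enzyme. After 1 h, an aliquot was analysed by reverse-phase C-18 HPLC (70% MeCN:H2O, 1 mL/min) for compound remaining. Values are averages of two independent runs.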
# [10] = Stability of the compound in phosphate buffer at pH 7.0 assessed as compound remaining at 50 uM after 1 hr by HPLC analysis in absence of Escherichia coli NTR and presence of NADPH; type: physicochemical; conditions: pH 7, 1 h; how it was run: as §4
# HeLa [11] = experiment: Cytotoxicity against human HeLa cells assessed as cell viability at 25 uM after 72 hrs by MTT assay in absence of Escherichia coli NTR and NADPH (reference value: 88.2%); type: functional; conditions: read-out: Activity
# HeLa [12] = experiment: Cytotoxicity against human HeLa cells assessed as cell viability after 72 hrs by MTT assay in presence of Escherichia coli NTR and NADPH; type: functional, cell-based
# HeLa [13] = experiment: Cytotoxicity against human HeLa cells assessed as cell viability at 25 uM after 72 hrs by MTT assay in presence of Escherichia coli NTR and NADPH (reference value: 67.2%); type: functional; conditions: read-out: Activity
# DLD-1 [14] = experiment: Antiproliferative activity against human DLD1 cells assessed as cell viability at 25 uM after 72 hrs by MTT assay in absence of Escherichia coli NTR and presence of NADPH (reference value: 74.8%); type: functional; conditions: DLD-1, 72 h, read-out: Activity; how it was run: as §3
# [15] = Prodrug conversion in phosphate buffer at pH 6.5 assessed as Escherichia coli NTR-mediated decomposition measuring nitric oxide release at 50 uM after 5 mins; type: physicochemical; conditions: pH 6.5, 5 min; how it was run: as §2
# DLD-1 [16] = experiment: Antiproliferative activity against human DLD1 cells assessed as cell viability at 10 uM after 72 hrs by MTT assay in presence of Escherichia coli NTR and NADPH (reference value: 86.3%); type: functional; conditions: DLD-1, 72 h, read-out: Activity; how it was run: as §3
# DLD-1 [17] = experiment: Antiproliferative activity against human DLD1 cells assessed as cell viability at 75 uM after 72 hrs by MTT assay in absence of Escherichia coli NTR and presence of NADPH; type: functional; conditions: DLD-1, 72 h, read-out: Activity; how it was run: as §3
# DLD-1 [18] = experiment: Antiproliferative activity against human DLD1 cells assessed as cell viability at 75 uM after 72 hrs by MTT assay in presence of Escherichia coli NTR and NADPH relative to control; type: functional; conditions: DLD-1, 72 h, read-out: Activity; how it was run: as §3
# DLD-1 [19] = experiment: Antiproliferative activity against human DLD1 cells assessed as cell viability at 10 uM after 72 hrs by MTT assay in absence of Escherichia coli NTR and presence of NADPH (reference value: 74.8%); type: functional; conditions: DLD-1, 72 h, read-out: Activity; how it was run: as §3
# HeLa [20] = experiment: Cytotoxicity against human HeLa cells assessed as cell viability at 10 uM after 72 hrs by MTT assay in presence of Escherichia coli NTR and NADPH (reference value: 67.2%); type: functional; conditions: read-out: Activity
# HeLa [21] = experiment: Cytotoxicity against human HeLa cells assessed as cell viability at 1 uM after 72 hrs by MTT assay in presence of Escherichia coli NTR and NADPH (reference value: 67.2%); type: functional; conditions: read-out: Activity
# [22] = Half life in aqueous buffer assessed as nitric oxide release at pH 7.4; type: physicochemical
# DLD-1 [23] = experiment: Antiproliferative activity against human DLD1 cells assessed as cell viability at 50 uM after 72 hrs by MTT assay in presence of Escherichia coli NTR and NADPH (reference value: 107.4%); type: functional; conditions: DLD-1, 72 h, read-out: Activity; how it was run: as §3
# DLD-1 [24] = experiment: Antiproliferative activity against human DLD1 cells assessed as cell viability at 100 uM after 72 hrs by MTT assay in absence of Escherichia coli NTR and NADPH (reference value: 107.4%); type: functional; conditions: DLD-1, 72 h, read-out: Activity; how it was run: as §3
# DLD-1 [25] = experiment: Cytotoxicity against human DLD1 cells assessed as cell viability at 25 uM after 72 hrs by MTT assay in presence of Escherichia coli NTR and NADPH (reference value: 107.4%); type: functional; conditions: DLD-1, 72 h, read-out: Activity; how it was run: as §3
# DLD-1 [26] = experiment: Antiproliferative activity against human DLD1 cells assessed as cell viability at 100 uM after 72 hrs by MTT assay in presence of Escherichia coli NTR and NADPH (reference value: 107.4%); type: functional; conditions: DLD-1, 72 h, read-out: Activity; how it was run: as §3
# DLD-1 [27] = experiment: Antiproliferative activity against human DLD1 cells assessed as cell viability at 50 uM after 72 hrs by MTT assay in absence of Escherichia coli NTR and NADPH (reference value: 107.4%); type: functional; conditions: DLD-1, 72 h, read-out: Activity; how it was run: as §3
# DLD-1 [28] = experiment: Antiproliferative activity against human DLD1 cells assessed as cell viability at 25 uM after 72 hrs by MTT assay in absence of Escherichia coli NTR and NADPH (reference value: 107.4%); type: functional; conditions: DLD-1, 72 h, read-out: Activity; how it was run: as §3
SMILES,Stability [1],Drug metabolism [7],Stability [9],Stability [10],t1/2 [22],viability at 75 µM (DLD-1 [17]),viability at 75 µM (DLD-1 [18]),further results
[Na+].[O-]/N=[N+](\[O-])N1CCCC1,–,–,–,–,2 s,–,–,–
CN(C)/[N+]([O-])=N/[O-].[Na+],–,–,–,–,24 s,–,–,–
CCN(CC)/[N+]([O-])=N/[O-].[Na+],–,–,–,–,120 s,–,–,–
O=C(OCc1ccc([N+](=O)[O-])cc1)c1ccccc1,Stable,1.1 µM,68%,Stable,–,–,–,viability at 50 µM (DLD-1 [23]): 85.5%; viability at 100 µM (DLD-1 [24]): 84.5%; viability at 25 µM (DLD-1 [25]): 93.4%; viability at 100 µM (DLD-1 [26]): 50.5%; viability at 50 µM (DLD-1 [27]): 89.2%; viability at 25 µM (DLD-1 [28]): 98.3%

# Second part, led by results:
Stability [1],Drug metabolism [7],Stability [9],Stability [10],t1/2 [22],SMILES,viability at 75 µM (DLD-1 [17]),viability at 75 µM (DLD-1 [18]),further results
Stable,19.7 µM,31%,Stable,–,CC1CCCCN1/[N+]([O-])=N/OCc1ccc([N+](=O)[O-])cc1 (configuration not stated),53%,10.2%,Drug metabolism [2]: 17 µM; viability at 10 µM (HeLa [3]): 65.3%; viability at 25 µM (DLD-1 [4]): 12.5%; viability at 1 µM (DLD-1 [5]): 82.1%; viability at 1 µM (DLD-1 [6]): 38.6%; viability at 1 µM (HeLa [8]): 76.9%; viability at 25 µM (HeLa [11]): 24.6%; Activity (HeLa [12]): Dose-dependent effect; viability at 25 µM (HeLa [13]): 6.9%; viability at 25 µM (DLD-1 [14]): 63.7%; Drug metabolism [15]: 6 µM; viability at 10 µM (DLD-1 [16]): 30.8%; viability at 10 µM (DLD-1 [19]): 69.1%; viability at 10 µM (HeLa [20]): 31.1%; viability at 1 µM (HeLa [21]): 56.6%
Stable,13.6 µM,60%,Stable,–,CN(C)/[N+]([O-])=N/OCc1ccc([N+](=O)[O-])cc1,74.7%,32.2%,–
Stable,18.3 µM,28%,Stable,–,O=[N+]([O-])c1ccc(CO/N=[N+](\[O-])N2CCCC2)cc1,68.6%,48.5%,–
Stable,6.8 µM,60%,Stable,–,CCN(CC)/[N+]([O-])=N/OCc1ccc([N+](=O)[O-])cc1,79.2%,27.5%,–
